We go through 23 compounds from ChEMBL document CHEMBL1137535, “Structure-activity relationship of antileishmanials neolignan analogues” (2007).

What is called inhibition is the change of the read-out against control, counted positive when it falls.

A short description of experiment [1]: Toxicity against BALB/c mouse macrophages assessed as disrupted cells. It is filed as functional, Macrophage.
A short description of experiment [2]: (§1) Toxicity against BALB/c mouse macrophages assessed as cell viability. It is filed as functional, Macrophage. Also on record: concentration or dose not given beside the values.
The test system of experiment [3] is Leishmania donovani. The experiment in a line: Antileishmanial activity against Leishmania donovani LD-1/MHOM/SD/00-1S in mouse peritoneal macrophages at 80 ug/mL after 48 hrs relative to control. It is filed as functional. The method, boiled down:
(§2)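 BALB/c peritoneal macrophages, 2 · 10⁵ cells per chamber in DMEM, held 2 h at 37 °C in 4% CO₂/air. They were then infected for 4 h with 8 · 10⁵ stationary-phase promastigotes in DMEM with 5% heat-inactivated FCS and antibiotics. After washing off free parasites, compound was added in quadruplicate for 48 h. Monolayers were methanol-fixed and Giemsa-stained, and amastigotes counted per 200 cells. Result is % growth inhibition versus untreated controls.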

Experiment [4] deals with Leishmania amazonensis. The experiment can be described thus: Antileishmanial activity against Leishmania amazonensis MHOM/BR/75-josefa in mouse peritoneal macrophages at 80 ug/mL after 48 hrs relative to control. The format is functional. In short, it runs like this:
as §2

Experiment [5] relates to Macrophage. The description is as §1. The format is functional. Also on record: concentration or dose not given beside the values.

For the compound `COc1ccc(C(=O)C(C)Sc2ccc(N)cc2)cc1OC` (configuration not stated), in experiment [1], the Activity is over 80%.
With `COc1ccc(C(=O)C(C)S(=O)(=O)c2ccc(C)cc2)cc1OC` (configuration not stated), the Activity in experiment [2] is listed as over 80%. Moreover, the inhibition at 80 µg/mL in experiment [3] was 0%; in experiment [4] it was 7%.
As to `O=C(COc1ccccc1)c1ccccc1`, the Activity in experiment [2] is listed as over 80%. Besides, the values for the inhibition at 80 µg/mL in experiment [3] and in experiment [4] were 40% and 44%, respectively.
Regarding `COc1ccc(C(=O)C(C)Sc2ccc(C)cc2)cc1OC` (configuration not stated), the inhibition at 80 µg/mL in experiment [3] and in experiment [4] was 100% throughout.
As to `CC(Sc1ccc(Cl)cc1)C(=O)c1ccccc1` (configuration not stated), the Activity in experiment [2] was over 80%. In addition, the inhibition at 80 µg/mL in experiment [3] was 94.1%; in experiment [4], 100%.
With `CC(C(=O)c1ccccc1)S(=O)(=O)c1ccc(Cl)cc1` (configuration not stated), in experiment [2], the Activity was over 80%. For the same compound, the inhibition at 80 µg/mL in experiment [3] and in experiment [4] was 0% in each case.
For the compound `C/C=C/c1ccc(OC(C)C(=O)c2ccc(OC)c(OC)c2)c(OC)c1` (configuration not stated), the Activity in experiment [2] is over 80%. Besides, the inhibition at 80 µg/mL in experiment [3] stood at 50%; in experiment [4] it was 34.2%.
As for `COc1ccc(C(=O)C(C)Oc2c(OC)cccc2OC)cc1OC` (configuration not stated), the Activity in experiment [2] is recorded as over 80%. Further, the results for the inhibition at 80 µg/mL in experiment [3] and in experiment [4] were 49.9% and 37.9%, respectively.
For `CC(=O)O[C@H](c1ccccc1)[C@H](C)Sc1ccc(Cl)cc1` (relative stereo), the Activity in experiment [2] was over 80%. For the same compound, the inhibition at 80 µg/mL in experiment [3] and in experiment [4] was 0% in each case.
With `CC(C(=O)c1ccccc1)[S+]([O-])c1ccc(Cl)cc1` (configuration not stated), the Activity in experiment [2] is reported as over 80%. Also, the inhibition at 80 µg/mL in experiment [3] was 0%; in experiment [4], 20.7%.
For the compound `COc1ccc(C(=O)C(C)Sc2ccccc2)cc1OC` (configuration not stated), in experiment [1], the Activity is on record as over 80%.
Consider `COc1ccc([C@@H](O)[C@H](C)Sc2ccc(C)cc2)cc1OC` (relative stereo), for which the Activity in experiment [2] is given as over 80%. In addition, the inhibition at 80 µg/mL in experiment [3] was 0%; in experiment [4], 40.6%.
As for `CC(Sc1ccccc1)C(=O)c1ccccc1` (configuration not stated), the Activity in experiment [2] was over 80%. Besides, the inhibition at 80 µg/mL in experiment [3] came to 70.2%; in experiment [4], 78.1%.
`CC(Sc1ccc(N)cc1)C(=O)c1ccccc1` (configuration not stated): the Activity in experiment [2] is recorded as over 80%. The results for the inhibition at 80 µg/mL in experiment [3] and in experiment [4] were 28.8% and 0%, respectively.
Regarding `C[C@H](Sc1ccc(Cl)cc1)[C@H](O)c1ccccc1` (relative stereo), in experiment [2], the Activity is on record as over 80%. Moreover, the inhibition at 80 µg/mL worked out at 45.2% in experiment [3] and 50.6% in experiment [4].
Regarding `COc1ccc(C(=O)C(C)Sc2ccc(Cl)cc2)cc1OC` (configuration not stated), the Activity in experiment [2] is on record as over 80%. Besides, the inhibition at 80 µg/mL in experiment [3] worked out at 22%; in experiment [4], 63.3%.
Regarding `O=C(CSc1ccc(Cl)cc1)c1ccccc1`, the Activity in experiment [2] is listed as over 80%. For the same compound, the values for the inhibition at 80 µg/mL in experiment [3] and in experiment [4] were 37.2% and 38.8%, respectively.
In the same order, the values of `CSc1ccccc1OCC(=O)c1ccc(Cl)cc1` are over 80%, 5.8% and 8.8%.
Turning to `COc1ccc([C@@H](O)[C@H](C)Sc2ccc(Cl)cc2)cc1OC` (relative stereo), the Activity in experiment [2] is given as over 80%. In addition, the values for the inhibition at 80 µg/mL in experiment [3] and in experiment [4] were 0% and 36.1%, respectively.
For the compound MEGLUMINE ANTIMONATE, the Activity in experiment [5] is over 80%. The inhibition in experiment [3] came to 26%; in experiment [4], 28.2%.
For the compound `O=C(CSc1ccc(Cl)cc1)c1ccc(Cl)cc1`, the Activity in experiment [2] is reported as over 80%. Also, the inhibition at 80 µg/mL in experiment [3] was 0%; in experiment [4] it was 50.5%.
Turning to `Cc1ccc(SC(C)C(=O)c2ccccc2)cc1` (configuration not stated), in experiment [1], the Activity is over 80%.
`COc1ccc(C(=O)COc2ccc(Cl)cc2)cc1OC`: the Activity in experiment [2] is reported as over 80%. In addition, the inhibition at 80 µg/mL in experiment [3] worked out at 0%; in experiment [4] it was 17.7%.
